The subject of data set [1] is NCI-H522. The data set is described as follows: Cytotoxicity against human NCI-H522 cells assessed as reduction in cell survival at 1 to 5 uM incubated for 3 days in presence of ferroptosis inhibitor, liproxstatin-1 by methylene blue staining based analysis. The class given is functional. To be noted: dose 1-5 µM, time 3.0 day.
Data set [2] is described as follows: Cytotoxicity against human WI-38 cells assessed as reduction in cell survival incubated for 30 mins by methylene blue staining based analysis.
In data set [3] the test system is NCI-H522. Briefly: Induction of ferroptosis in human NCI-H522 cells assessed as induction of lipid peroxidase accumulation at 10 uM incubated for 6 hrs by C11-BODIPY-581/591 staining based flow cytometry analysis. The class given is functional, cell-based. In short, it runs like this:
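NCI-H522 cells were plated overnight to about 70% density and treated at 10 μM. C11-BODIPY 581/591 (1 μM) was added at the time of treatment. After 6 h, cells were trypsinized, washed, resuspended in PBS with 2% FBS and analysed by flow cytometry, 20 × 10³ cells per sample.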
On the technique in general: In flow cytometry, cells or beads pass a laser one at a time.

For another data set, the target named is Histone deacetylase 1 (Homo sapiens, UniProt Q13547). The data set is described as follows: Inhibition of full length his6/FLAG-tagged human recombinant HDAC1(1 to 482 residues) expressed in Sf9 insect cells.
Data set [4] addresses T1, Protein deacetylase HDAC6 (Homo sapiens, UniProt Q9UBN7).
T1 sequence (Q9UBN7 whole entry): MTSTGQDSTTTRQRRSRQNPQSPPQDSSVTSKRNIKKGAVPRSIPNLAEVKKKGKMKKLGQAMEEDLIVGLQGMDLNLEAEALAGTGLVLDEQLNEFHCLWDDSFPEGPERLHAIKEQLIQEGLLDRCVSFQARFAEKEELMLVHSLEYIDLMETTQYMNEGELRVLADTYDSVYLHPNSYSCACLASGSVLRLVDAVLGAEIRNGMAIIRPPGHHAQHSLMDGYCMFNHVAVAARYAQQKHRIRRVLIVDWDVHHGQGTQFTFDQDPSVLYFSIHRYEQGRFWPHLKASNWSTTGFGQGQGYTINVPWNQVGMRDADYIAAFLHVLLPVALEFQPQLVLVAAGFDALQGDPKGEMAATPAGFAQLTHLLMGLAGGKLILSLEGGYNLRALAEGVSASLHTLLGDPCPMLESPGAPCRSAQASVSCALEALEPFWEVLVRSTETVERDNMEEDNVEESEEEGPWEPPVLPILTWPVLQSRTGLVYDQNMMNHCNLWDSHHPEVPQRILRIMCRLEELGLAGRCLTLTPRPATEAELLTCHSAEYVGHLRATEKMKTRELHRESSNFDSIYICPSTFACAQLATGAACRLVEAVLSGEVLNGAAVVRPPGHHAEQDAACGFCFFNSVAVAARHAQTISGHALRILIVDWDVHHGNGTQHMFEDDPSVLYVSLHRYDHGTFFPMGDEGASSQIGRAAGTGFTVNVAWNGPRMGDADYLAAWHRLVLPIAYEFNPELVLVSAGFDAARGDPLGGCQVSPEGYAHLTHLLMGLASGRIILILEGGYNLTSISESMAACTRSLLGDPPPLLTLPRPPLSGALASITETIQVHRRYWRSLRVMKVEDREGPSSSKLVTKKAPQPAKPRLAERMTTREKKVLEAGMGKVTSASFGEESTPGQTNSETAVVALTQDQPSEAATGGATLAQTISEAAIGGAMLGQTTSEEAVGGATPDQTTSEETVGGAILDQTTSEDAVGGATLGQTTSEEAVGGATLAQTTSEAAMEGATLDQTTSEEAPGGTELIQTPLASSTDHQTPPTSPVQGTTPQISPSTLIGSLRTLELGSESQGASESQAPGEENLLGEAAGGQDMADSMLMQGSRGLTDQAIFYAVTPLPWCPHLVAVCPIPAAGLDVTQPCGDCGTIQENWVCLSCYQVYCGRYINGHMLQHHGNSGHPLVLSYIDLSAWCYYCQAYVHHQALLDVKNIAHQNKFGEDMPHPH
The data set is described as follows: Inhibition of full length C-terminal FLAG-tagged human recombinant HDAC6 expressed inSf9 insect cells. More on the design: species or system Sf9.

A further data set deals with Histone deacetylase 3 (Homo sapiens, UniProt O15379). Briefly: Inhibition of full length C-terminal his6/FLAG-tagged human recombinant HDAC3 ([…]) expressed in Sf9 insect cells.
Data set [5] relates to NCI-H522. Briefly: Induction of ferroptosis in human NCI-H522 cells assessed as viability at 5 uM incubated at 0.2 to 10.2 hrs by microscopic analysis. The format is functional, cell-based. As to conditions: time 0.2-10.2 hrs. A digest of the protocol:
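Time-lapse imaging used NCI-H522 cells adhered overnight and equilibrated to 10% CO2, held in sealed flasks on a 37 °C stage. Frames were taken every 12 min, 300 in total, with a ×40 objective. For Kaplan–Meier curves, at least 100 cells were scored, with death counted per 1 h or 0.2 h interval.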

The subject of data set [6] is NCI-H522. The data set is described as follows: Induction of cell cycle arrest in human NCI-H522 cells assessed as accumulation at S phase 5 uM incubated for 24 to 72 hrs by PI staining based flow cytometric analysis. The class given is functional. As to conditions: time lower […], time upper […].
Data set [7] has as its system NCI-H522. The data set is described as follows: Induction of cell cycle arrest in human NCI-H522 cells assessed as accumulation at G1 phase 5 uM incubated for 24 to 72 hrs by PI staining based flow cytometric analysis. The class given is functional. As to conditions: time lower […], time upper […].
Another data set relates to HL-60. The data set is described as follows: Cytotoxicity against human HL-60 cells assessed as cell growth inhibition incubated for 24 hrs by MTT assay. The format is functional, cell-based. (Formazan colour is commonly taken as a measure of viable cells.)
A further data set relates to K562. The data set is described as follows: Cytotoxicity against human K562 cells assessed as cell growth inhibition incubated for 24 hrs by MTT assay. The class given is functional, cell-based.
The test system of the next data set is MOLT-4. Briefly: Cytotoxicity against human MOLT-4 cells assessed as cell growth inhibition incubated for 24 hrs by MTT assay. The class given is functional, cell-based.
Another data set deals with RPMI-8226. The data set is described as follows: Cytotoxicity against human RPMI-8226 cells assessed as cell growth inhibition incubated for 24 hrs by MTT assay. As to conditions: RPMI-8226, 24 h.
In a further data set the test system is SR. The data set is described as follows: Cytotoxicity against human SR cells assessed as cell growth inhibition incubated for 24 hrs by MTT assay. The format is functional, cell-based.
The subject of a further data set is EKVX. Briefly: Cytotoxicity against human EKVX cells assessed as cell growth inhibition incubated for 24 hrs by MTT assay. The format is functional, cell-based. A digest of the protocol: (§1)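 Run within the NCI-60 DTP screen: a single-dose test at 10 μM across about sixty human tumour lines, read as Growth % and mean inhibition. Selected compounds then went to a five-dose assay to derive GI50. Both were single experiments without replicates.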

For another data set, the system named is HOP-92. The data set is described as follows: Cytotoxicity against human HOP-92 cells assessed as cell growth inhibition incubated for 24 hrs by MTT assay. The format is functional, cell-based. In short, it runs like this:
as §1

A further data set concerns NCI-H226. The data set is described as follows: Cytotoxicity against human NCI-H226 cells assessed as cell growth inhibition incubated for 24 hrs by MTT assay. The format is functional, cell-based.
In a further data set the test system is NCI-H322M. Briefly: Cytotoxicity against human NCI-H322M cells assessed as cell growth inhibition incubated for 24 hrs by MTT assay. The format is functional, cell-based. In short, it runs like this:
as §1

For another data set, the system named is NCI-H460. The data set is described as follows: Cytotoxicity against human NCI-H460 cells assessed as cell growth inhibition incubated for 24 hrs by MTT assay. The format is functional, cell-based.
Data set [8] deals with NCI-H522. Briefly: Cytotoxicity against human NCI-H522 cells assessed as cell growth inhibition incubated for 24 hrs by MTT assay. The class given is functional, cell-based.
Another data set has as its system SF-539. The data set is described as follows: Cytotoxicity against human SF-539 cells assessed as cell growth inhibition incubated for 24 hrs by MTT assay. As to conditions: SF-539, 24 h.
The next data set relates to NCI-H23. The data set is described as follows: Cytotoxicity against human NCI-H23 cells assessed as cell growth inhibition at 10 uM incubated for 24 hrs by MTT assay. As to conditions: NCI-H23, 24 h.

The source made the active and inactive calls. The rule behind the calls is not given here.

As usually defined, the IC50 is the concentration that inhibits the measured activity by half. A word on the GI50: it is the concentration at which growth is held to half of that of the control.

Sequence of Histone deacetylase 3 (O15379 whole entry): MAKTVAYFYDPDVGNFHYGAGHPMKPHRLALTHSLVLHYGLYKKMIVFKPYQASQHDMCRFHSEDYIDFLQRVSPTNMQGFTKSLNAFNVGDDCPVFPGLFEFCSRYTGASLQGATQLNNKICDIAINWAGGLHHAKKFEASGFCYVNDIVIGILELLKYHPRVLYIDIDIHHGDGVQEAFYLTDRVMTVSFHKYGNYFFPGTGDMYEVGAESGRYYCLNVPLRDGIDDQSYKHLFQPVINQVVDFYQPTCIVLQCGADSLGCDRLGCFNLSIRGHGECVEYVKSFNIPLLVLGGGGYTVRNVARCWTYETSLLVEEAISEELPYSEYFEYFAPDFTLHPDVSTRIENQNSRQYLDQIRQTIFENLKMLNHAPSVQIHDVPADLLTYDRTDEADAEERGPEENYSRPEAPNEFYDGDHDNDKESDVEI
Sequence of Histone deacetylase 1 (Q13547 whole entry, the tested form may be a part): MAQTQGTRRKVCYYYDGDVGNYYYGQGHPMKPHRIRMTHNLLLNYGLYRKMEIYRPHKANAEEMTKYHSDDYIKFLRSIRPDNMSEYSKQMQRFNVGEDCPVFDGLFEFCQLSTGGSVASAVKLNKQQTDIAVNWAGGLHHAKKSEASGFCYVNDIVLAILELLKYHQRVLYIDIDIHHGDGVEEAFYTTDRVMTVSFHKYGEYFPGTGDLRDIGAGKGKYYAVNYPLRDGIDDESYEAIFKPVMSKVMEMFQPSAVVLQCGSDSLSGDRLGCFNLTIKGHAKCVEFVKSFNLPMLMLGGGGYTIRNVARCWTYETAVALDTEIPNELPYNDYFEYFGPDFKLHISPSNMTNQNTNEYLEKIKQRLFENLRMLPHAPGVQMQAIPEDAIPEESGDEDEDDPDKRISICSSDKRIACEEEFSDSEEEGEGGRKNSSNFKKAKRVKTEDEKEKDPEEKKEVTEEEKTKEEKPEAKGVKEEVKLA

`C#Cc1nc(C(=O)NCCCCCCC(=O)NO)cs1`: the outcome in the data set with NCI-H522 [1], in the data set with NCI-H522 [3], with NCI-H522 [5], with NCI-H522 [6], in the data set with NCI-H522 [7] and in the data set on HL-60 was Active. Further, the result in the data set with K562, with MOLT-4, in the data set on SR, in the data set with EKVX, in the data set with HOP-92 and in the data set with NCI-H226 was Active. Besides, the outcome with NCI-H322M, in the data set with NCI-H460 and in the data set on NCI-H522 [8] was Active. For the same compound, in [2], the concentration for half-maximal inhibition (IC50) at 30 min stood at 8.37 µM. Further, the figures for the IC50 (at Histone deacetylase 1; in data set [4]; at Histone deacetylase 3) were 0.067 µM, 0.001 µM and 0.05 µM, respectively. For the same compound, the GI50 with RPMI-8226 stood at 0.35 µM; in the data set with SF-539, 1 µM; with NCI-H23, 0.78 µM.
